An excerpt weighted towards active compounds, which were near 3.9% of everything screened.
FLuc inh counter = Photinus pyralis luciferase inhibition counter-screen | inhibition, % at 10 µM | ATPLite firefly luciferase biochemical luminescence, 10 min | P08659 | 1.5% of 200,000 active;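 active = inhibition above about 50% when tested at 10 µM, limit read from the data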
STAT1 activator = STAT1 signaling activation; NIH 3T3 STAT1-luciferase reporter, IFN-gamma, luminescence; 100% = IFN-gamma alone, no compound; 2.6% of 200,000 active; activation (% of control), % at 5.5 µM;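 active = activation above the screen-wide mean activation plus 3 SD, cut at about 130% in these data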;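 note: raw ratio to IFN-gamma control signal so 100% means no change and 0% no light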
Rad51 HR inh = Rad51 (human) homologous recombination inhibition | Q06609 | hRad51 DNA strand exchange, fluorescence dequenching | inhibition, % at 10 µM | 0.085% of 200,000 active | AID 1385;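 active = inhibition above 40% at the single screening dose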;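 note: 0% = DMSO control wells and 100% = blanks with heterologous ssDNA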
Target sequence (Q06609 whole entry, looked up): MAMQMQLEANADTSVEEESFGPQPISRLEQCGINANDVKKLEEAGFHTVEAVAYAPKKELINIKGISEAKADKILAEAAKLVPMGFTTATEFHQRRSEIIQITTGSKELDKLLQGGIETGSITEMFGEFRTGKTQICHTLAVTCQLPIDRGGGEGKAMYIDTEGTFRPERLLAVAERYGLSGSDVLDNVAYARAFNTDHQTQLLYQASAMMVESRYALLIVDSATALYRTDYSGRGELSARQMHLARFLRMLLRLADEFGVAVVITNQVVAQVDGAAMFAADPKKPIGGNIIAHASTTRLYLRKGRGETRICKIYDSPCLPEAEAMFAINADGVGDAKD
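material = hRad51 filaments on single-stranded DNA | timing = filaments 15 min 37 °C, then compound 30 min | signal = FRET fluorescence dequenching, excitation 485 nm, emission 520 nm | benchmarks = control wells and blank wells on each plate | evaluation = percent inhibition relative to plate controls and blanks | compound = 10 µM final, single point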
FLuc act counter = firefly luciferase counter-screen for stimulation assays; activation factor at 10 µM; ATPlite luciferase biochemical, luminescence, 10 min; 0 = ATP-free wells, 1 = DMSO control; 200,000 tested, under 10 active; P08659;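 active = luciferase activation factor, scaled between plate controls, of at least 2 with compound at 10 µM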
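Assay system: Luciferase/luciferin detection reagent, cell-free biochemical luciferase assay / Read-out: luciferase activation / Benchmarks: No-ATP low control, compound-free enzyme-plus-ATP high control / Medium: PBS buffer for ATP / Detection: luminescence measurement of luciferase light output / Schedule: 10 min at ambient temperature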
APP 5'UTR act = APP 5'UTR luciferase reporter activation; SH-SY5Y APP 5'UTR luciferase reporter, luminescence; zero percent = DMSO vehicle wells; activation, % at 2 µM; 1% of 190,000 active;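 active = activation above a set limit, based on mean plus 3 SD of controls, cut at about 140% in these data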
NF-kB expr up = compounds increasing NF-kB expression in human neuronal cells; NF-kB reporter expression; stronger effect = higher value; fold change at 12.5 µM; 1.6% of 190,000 active; in the data active = fold change above about 3.3
* = called active by the depositor; . = no result given.

SMILES	FLuc inh counter	STAT1 activator	Rad51 HR inh	FLuc act counter	APP 5'UTR act	NF-kB expr up
O=C1[C@H]2[C@@H](C(=O)N1c1cc(Cl)cc(Cl)c1)[C@]1(C(=O)Nc3ccccc31)N1CCC[C@@H]21	-2	118	-4	1	1	1
O=C(c1cccc([N+](=O)[O-])c1)c1cc2ccccc2o1	-1	109	13	1	19	1.9
C=CCn1c(SCC#N)nc2sc(CC)cc2c1=O	-4	96	-4	1	23	1
Clc1ccc(Sc2cnc3ccccc3n2)cc1	-4	114	0	1	12	2.8
CN/N=C(\Cc1nc2ccccc2[nH]1)c1ccc([N+](=O)[O-])cc1	42	114	-4	0.6	41	1.1
Cc1ccc(-c2ccc(OCC(=O)N3CCOCC3)cc2)cc1	19	110	-5	0.8	3	1.3
COc1cc(NS(=O)(=O)c2ccc(N/C=C\C(=O)c3ccc(F)cc3)cc2)nc(OC)n1	-5	118	6	1	-22	1.2
CNc1ccccc1C(=O)OCC(=O)c1ccc(F)cc1	41	132*	12	0.6	8	1.6
C=CCOc1ccccc1CNc1ccc2c(c1)OCCO2	74*	60	-3	0.3	113	0.76
COc1cc(/C=N/NC(=O)COc2ccc(-n3cnnn3)cc2)ccc1OCC(N)=O	.	.	13	.	.	.
O=C(N/N=C/c1cc2c(cc1Br)OCO2)c1c[nH]c2ccccc12	14	143*	-8	0.9	94	0.91
O=C(c1cccc(S(=O)(=O)Nc2ccccc2F)c1)N1CCN(c2ccccc2F)CC1	-7	99	-3	1.1	12	1.2
Cc1ccc2c(c1)c1cccc3c1n2CCN3CCC(N)=O	10	143*	-6	0.9	88	1.5
c1ccc(-c2csc(-c3cccnc3)n2)cc1	8	132*	4	0.9	13	2
Cc1cc(S(=O)(=O)N2CCOCC2)ccc1F	-2	95	2	1	14	4.4*
O=C1CC(C(F)(F)F)=NN1	.	.	11	.	.	.
Cc1cc(NCc2ccccn2)nc2ccccc12	3	89	0	1	-4	1.3
O=C(Nc1ccc2c(c1)OCCO2)NC1CCCCC1	71*	129*	5	0.3	138*	5.2*
O=C(/C=C/c1ccccc1)C1C(=O)c2ccccc2C1=O	95*	111	7	0	61	2.6
COc1ccccc1OCCCC(=O)Nc1nccs1	15	134*	.	0.8	75	1.6
CCCCn1c(-c2ccccc2)cnc1SCC(=O)NCCc1ccc(OC)c(OC)c1	-3	134*	-6	1	.	1.1
NC(=O)C1(C(N)=O)OC1c1ccc(Cl)c(Cl)c1 (stereo not drawn)	.	.	2	.	.	.
Fc1ccc(-c2csc(-c3ccccn3)n2)cc1F	-1	140*	-14	1	9	2.8
NS(=O)(=O)c1cccc(NC(=O)COC(=O)CCCc2c[nH]c3ccccc23)c1	-1	94	6	1	-11	1.2
C/C(=N\OC(=O)c1ccc(F)cc1)c1nccs1	87*	91	-6	0.1	12	0.96
SMILES	FLuc inh counter	STAT1 activator	Rad51 HR inh	FLuc act counter	APP 5'UTR act	NF-kB expr up
N#Cc1ccc(/C=C(\C(=O)C(=O)O)c2ccc3ccccc3n2)cc1	.	.	-18	.	.	.
CC1CCC/C(=C\Nc2ccc3c(c2)OCO3)C1=O (stereo not drawn)	20	133*	0	0.8	0	1
O=C(CO/N=C/c1ccc(OC(F)F)cc1)NC1CCCCCC1	-5	97	-14	1	5	1.1
Cc1nc(NC(=O)c2ccccc2)sc1C1(C)CC(c2ccc(OC(F)(F)F)cc2)=NO1 (stereo not drawn)	.	.	0	.	.	.
Cc1ccc(-c2noc(CSc3nc(N)cc(N)n3)n2)cc1	1	128	3	1	104	3.4*
CCSc1ncc(CO)c(N)n1	.	.	-6	.	.	.
O=C(Oc1ccc(/C=N/O)cc1)c1ccccc1Cl	18	142*	6	0.8	61	2
Clc1ccc(-c2cnc3ccccc3n2)cc1	11	113	15	0.9	135*	3.3*
CCc1ccc(N2C(=O)CC(Cn3nc(C)cc3C)C2=O)cc1 (stereo not drawn)	.	.	10	.	.	.
CCOC(=O)C1C(c2ccc(O)c(OC)c2)NC(=S)NC1(O)C(F)(F)F (stereo not drawn)	-6	98	4	1.1	-4	1.1
